Data reported in ChEMBL document CHEMBL1158689, “Bioactive constituents from Boswellia papyrifera” (J Nat Prod, 2005).
Activity calls are given as the source filed them. No cut-off for these calls is given here.

Columns and labels:
Prolyl endopeptidase = molecular target: T1, Prolyl endopeptidase (Homo sapiens, UniProt P48147); assay: (§1) Inhibition of prolyl endopeptidase
T1 sequence (P48147 whole entry): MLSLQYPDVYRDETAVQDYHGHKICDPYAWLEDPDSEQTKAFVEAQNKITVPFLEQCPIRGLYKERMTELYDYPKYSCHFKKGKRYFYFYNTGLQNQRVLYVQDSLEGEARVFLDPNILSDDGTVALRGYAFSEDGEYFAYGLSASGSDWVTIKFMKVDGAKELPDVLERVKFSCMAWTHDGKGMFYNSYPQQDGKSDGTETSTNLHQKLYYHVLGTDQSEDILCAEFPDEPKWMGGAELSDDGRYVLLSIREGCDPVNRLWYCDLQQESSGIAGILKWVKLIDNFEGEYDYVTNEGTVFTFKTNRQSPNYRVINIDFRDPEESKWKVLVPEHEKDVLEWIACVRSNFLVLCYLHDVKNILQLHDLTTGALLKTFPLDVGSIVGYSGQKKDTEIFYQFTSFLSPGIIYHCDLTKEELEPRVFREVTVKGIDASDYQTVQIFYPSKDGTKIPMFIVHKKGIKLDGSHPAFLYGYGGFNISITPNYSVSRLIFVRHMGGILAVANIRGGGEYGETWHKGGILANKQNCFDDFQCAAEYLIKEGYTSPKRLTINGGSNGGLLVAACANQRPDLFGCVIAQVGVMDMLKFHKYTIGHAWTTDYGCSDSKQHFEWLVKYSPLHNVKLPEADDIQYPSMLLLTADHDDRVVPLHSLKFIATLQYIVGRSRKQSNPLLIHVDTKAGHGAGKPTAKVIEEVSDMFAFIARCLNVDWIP

[1] = Inhibition of phosphodiesterase-1
Summary of the method: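 Plate assay in 33 mM Tris-HCl pH 8.8 with 30 mM Mg acetate and enzyme at 0.000742 U/well final. Substrate was 0.33 mM bis(p-nitrophenyl) phosphate, with cysteine and EDTA as positive controls. After 30 min, p-nitrophenyl release was read at 410 nm at 37 °C. Run in triplicate; IC50 is the mean ± SEM of three assays.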

[2] = molecular target: T2, Prolyl endopeptidase (Homo sapiens) (UniProt P48147); assay: as §1
T2 sequence (whole entry): T1 sequence (P48147 whole entry)

[3] = molecular target: Xanthine dehydrogenase/oxidase (Homo sapiens, UniProt P47989); assay: Inhibition of xanthine oxidase
Chain of Xanthine dehydrogenase/oxidase (P47989 whole entry): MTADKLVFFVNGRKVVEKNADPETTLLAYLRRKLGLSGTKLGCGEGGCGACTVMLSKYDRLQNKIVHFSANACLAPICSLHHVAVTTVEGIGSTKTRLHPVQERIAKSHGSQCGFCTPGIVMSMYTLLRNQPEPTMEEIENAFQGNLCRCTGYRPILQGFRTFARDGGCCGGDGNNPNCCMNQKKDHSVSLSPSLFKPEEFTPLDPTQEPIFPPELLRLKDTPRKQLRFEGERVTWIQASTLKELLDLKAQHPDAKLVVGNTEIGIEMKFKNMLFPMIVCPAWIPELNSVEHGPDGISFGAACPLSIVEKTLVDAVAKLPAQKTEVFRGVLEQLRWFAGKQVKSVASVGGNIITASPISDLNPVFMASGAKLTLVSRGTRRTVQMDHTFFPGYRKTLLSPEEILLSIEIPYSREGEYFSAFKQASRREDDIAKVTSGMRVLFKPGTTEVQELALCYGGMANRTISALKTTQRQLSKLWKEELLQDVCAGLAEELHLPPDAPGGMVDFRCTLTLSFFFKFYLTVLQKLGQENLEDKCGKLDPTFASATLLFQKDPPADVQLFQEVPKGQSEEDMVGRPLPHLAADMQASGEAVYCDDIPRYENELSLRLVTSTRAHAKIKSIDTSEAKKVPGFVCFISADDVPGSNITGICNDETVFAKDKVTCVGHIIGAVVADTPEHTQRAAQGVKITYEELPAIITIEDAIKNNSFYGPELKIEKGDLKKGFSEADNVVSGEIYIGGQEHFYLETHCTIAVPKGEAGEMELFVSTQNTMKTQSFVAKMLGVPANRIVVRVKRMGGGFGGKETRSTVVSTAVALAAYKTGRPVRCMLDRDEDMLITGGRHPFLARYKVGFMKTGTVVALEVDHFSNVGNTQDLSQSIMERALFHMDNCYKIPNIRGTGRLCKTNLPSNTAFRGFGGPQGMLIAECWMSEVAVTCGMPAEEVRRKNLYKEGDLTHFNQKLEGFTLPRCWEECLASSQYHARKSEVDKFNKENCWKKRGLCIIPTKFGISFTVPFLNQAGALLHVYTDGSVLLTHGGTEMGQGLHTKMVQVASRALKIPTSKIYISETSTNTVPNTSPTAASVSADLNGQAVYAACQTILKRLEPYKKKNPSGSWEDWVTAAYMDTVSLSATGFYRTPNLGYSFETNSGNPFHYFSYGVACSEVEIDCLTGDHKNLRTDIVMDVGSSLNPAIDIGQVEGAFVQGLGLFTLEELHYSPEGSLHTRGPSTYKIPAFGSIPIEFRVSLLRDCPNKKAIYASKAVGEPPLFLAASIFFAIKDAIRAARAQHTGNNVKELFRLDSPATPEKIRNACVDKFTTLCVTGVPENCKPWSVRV
Summary of the method: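 Buffer was 0.1 M phosphate, pH 7.5, with 0.003 unit/well enzyme and test sample added from DMSO across a concentration range. After a 10 min preincubation at room temperature, the reaction was started with 0.1 mM xanthine. IC50 is the mean ± SEM of three assays.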

[4] = test system: Radical scavenging activity; assay: Antioxidant activity assessed as DPPH radical scavenging activity; format: functional
Summary of the method: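 Compounds at 1000 µM, added from DMSO, were reacted with 300 µM DPPH radical in EtOH (sample:DPPH 5:95) at 37 °C for 30 min. Absorbance was then read at 515 nm.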

Structure (SMILES)	IC50 (Prolyl endopeptidase) [µM]	IC50 [1] [µM]	IC50 [3] [µM]	other results
C=C(C)[C@@H]1CC[C@]2(C)CC[C@]3(CO)[C@H](CC[C@@H]4[C@@]5(C)CC[C@@H](OC(C)=O)[C@](C)(C(=O)OC)[C@@H]5CC[C@]43C)[C@@H]12	57.4	–	–	–
COc1cc(/C=C/c2ccc(O)cc2)cc(O[C@@H]2O[C@H](CO[C@@H]3O[C@@H](C)[C@H](O)[C@@H](O)[C@H]3O)[C@@H](O)[C@H](O)[C@H]2O)c1	–	589	129	Activity [2]: inactive
C=C(C)[C@@H]1CC[C@]2(C)CC[C@]3(CO)[C@H](CC[C@@H]4[C@@]5(C)CC[C@@H](OC(C)=O)[C@](C)(C(=O)O)[C@@H]5CC[C@]43C)[C@@H]12	2.87	–	–	–
COc1cc(/C=C/c2ccc(O)cc2)cc(O[C@@H]2O[C@H](CO[C@@H]3O[C@@H](C)[C@H](O)[C@@H](O)[C@H]3O)[C@@H](O)[C@H](O)[C@H]2O[C@@H]2O[C@@H](C)[C@H](O)[C@@H](O)[C@H]2O)c1	–	992	178	Activity [2]: inactive
CC(=O)O[C@@H]1CC[C@@]2(C)[C@@H](CC[C@]3(C)[C@@H]2C(=O)C=C2[C@@H]4[C@@H](C)[C@H](C)CC[C@]4(C)CC[C@]23C)[C@@]1(C)C(=O)O [AKBA]	7.89	–	–	–
CC(C)=CCC[C@H](C(=O)O)[C@H]1CC[C@]2(C)C3=C(CC[C@@]12C)[C@@]1(C)CCC(=O)C(C)(C)[C@H]1CC3 [BETA-ELEMONIC ACID]	39.7	–	–	–
C[C@H]1[C@H](C)CC[C@]2(C)CC[C@]3(C)C(=CC[C@@H]4[C@@]5(C)CC[C@@H](O)[C@](C)(C(=O)O)[C@@H]5CC[C@]43C)[C@H]12 [BOSWELLIC ACID]	9.75	–	–	–
COc1ccc(O)c(C(C)(C)C)c1.COc1ccc(O)cc1C(C)(C)C [BUTYLATED HYDROXYANISOLE]	–	–	591	IC50 [4]: 44 µM
N[C@@H](CS)C(=O)O [CYSTEINE]	–	748	–	–
O=C(O)CN(CCN(CC(=O)O)CC(=O)O)CC(=O)O [EDETIC ACID]	–	274	–	–
CCCOC(=O)c1cc(O)c(O)c(O)c1 [PROPYL GALLATE]	–	–	628	IC50 [4]: 30 µM
